Test results: ChEMBL document CHEMBL1135468 (J Med Chem, 2002)
*1 amine or outer side, *2 acyl side, *3 side chain or, on linkers, in order; H or OH if unused. Where a SMILES comes first, the peptide text is derived from it. Bridges are numbered along the chain shown (N, C = ends). [ ]: non-standard residue; d: D form. The star is where a group is joined. 6FAM = O=C1OC2(c3ccc(O)cc3Oc3cc(O)ccc32)c2cc(C(=O)*)ccc21; X4 = O=C(CC1(S[*:2])CCCCC1)[*:1]; X1 = O=C([C@@H](O)CS[*:2])[*:1]; Orn = NCCC[C@H](N)C(=O)O; Mpa = O=C(O)CCS

Tests used:
Oxytocin receptor = target: T1, Oxytocin receptor (Homo sapiens, UniProt P30559); experiment: Binding affinity for human oxytocin receptor
T1 sequence (P30559 whole entry): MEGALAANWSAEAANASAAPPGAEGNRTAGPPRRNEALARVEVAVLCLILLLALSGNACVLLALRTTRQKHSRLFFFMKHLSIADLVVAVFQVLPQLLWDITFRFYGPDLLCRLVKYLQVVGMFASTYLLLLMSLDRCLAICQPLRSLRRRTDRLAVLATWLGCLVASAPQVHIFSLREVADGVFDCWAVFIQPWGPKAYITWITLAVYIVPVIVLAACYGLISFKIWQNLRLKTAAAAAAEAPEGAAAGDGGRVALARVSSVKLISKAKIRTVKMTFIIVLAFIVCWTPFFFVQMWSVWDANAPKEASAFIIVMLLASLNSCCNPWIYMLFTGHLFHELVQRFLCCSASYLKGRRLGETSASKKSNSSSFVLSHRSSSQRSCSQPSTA

Vasopressin V1a receptor = Vasopressin V1a receptor (Homo sapiens, UniProt P37288); experiment: Binding affinity for human Vasopressin V1a receptor
Chain of Vasopressin V1a receptor (P37288 whole entry): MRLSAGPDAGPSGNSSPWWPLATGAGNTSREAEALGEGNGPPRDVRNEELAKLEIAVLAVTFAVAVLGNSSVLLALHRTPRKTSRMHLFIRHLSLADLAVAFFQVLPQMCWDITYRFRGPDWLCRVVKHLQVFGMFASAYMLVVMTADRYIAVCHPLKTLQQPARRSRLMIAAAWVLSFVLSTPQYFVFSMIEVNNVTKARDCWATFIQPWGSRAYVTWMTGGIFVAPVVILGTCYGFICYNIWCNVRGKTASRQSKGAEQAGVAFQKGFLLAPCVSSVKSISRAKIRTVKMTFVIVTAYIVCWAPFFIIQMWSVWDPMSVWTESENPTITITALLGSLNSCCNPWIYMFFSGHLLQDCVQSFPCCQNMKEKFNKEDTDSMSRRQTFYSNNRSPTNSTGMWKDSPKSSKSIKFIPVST

Vasopressin V2 receptor = Vasopressin V2 receptor (Homo sapiens, UniProt P30518); experiment: Binding affinity towards human Vasopressin V2 receptor
Chain of Vasopressin V2 receptor (P30518 whole entry): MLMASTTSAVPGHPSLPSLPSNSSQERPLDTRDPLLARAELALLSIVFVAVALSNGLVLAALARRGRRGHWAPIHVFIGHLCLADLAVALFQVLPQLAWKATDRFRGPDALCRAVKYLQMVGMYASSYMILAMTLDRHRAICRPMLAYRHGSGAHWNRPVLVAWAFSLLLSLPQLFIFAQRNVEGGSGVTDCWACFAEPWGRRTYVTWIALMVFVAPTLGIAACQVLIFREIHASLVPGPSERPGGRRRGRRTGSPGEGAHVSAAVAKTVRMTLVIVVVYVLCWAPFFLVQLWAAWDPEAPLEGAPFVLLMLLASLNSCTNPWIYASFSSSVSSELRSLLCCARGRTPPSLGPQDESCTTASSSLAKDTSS
Method in brief: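 Human V2 receptor stably expressed in CHO cells, butyrate-treated (5 mM, overnight); membranes at 5-10 µg protein/assay competed against 1-3 nM [3H]AVP. Fluorescent ligand ranged 1 pM-1 µM; nonspecific binding defined with 1 µM unlabeled ligand. Incubation 1 h at 30 °C. Ki from nonlinear least-squares fit of two independent experiments, each run in triplicate.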

Vasopressin V1b receptor = target: T2, Vasopressin V1b receptor (Homo sapiens, UniProt P47901); experiment: Binding affinity towards human Vasopressin V1b receptor
T2 sequence (P47901 whole entry): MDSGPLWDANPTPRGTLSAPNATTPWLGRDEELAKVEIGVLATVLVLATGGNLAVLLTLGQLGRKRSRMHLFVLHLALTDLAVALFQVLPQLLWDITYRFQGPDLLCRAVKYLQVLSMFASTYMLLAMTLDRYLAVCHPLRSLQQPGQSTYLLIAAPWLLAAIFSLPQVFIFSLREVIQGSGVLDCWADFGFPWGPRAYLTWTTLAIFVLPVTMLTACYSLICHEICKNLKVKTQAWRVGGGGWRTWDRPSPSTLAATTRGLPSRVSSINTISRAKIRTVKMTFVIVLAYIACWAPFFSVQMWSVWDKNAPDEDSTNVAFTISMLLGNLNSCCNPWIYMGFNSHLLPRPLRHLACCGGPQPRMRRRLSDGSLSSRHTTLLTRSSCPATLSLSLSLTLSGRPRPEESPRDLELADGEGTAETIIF
Method in brief: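 Competition binding on membranes from CHO cells stably expressing one human receptor, butyrate-treated (5 mM, overnight). Radioligands: OT, 200-250 pM [125I]OTA or 120-180 pM [125I]HO-LVA; V1a, 40-60 pM [125I]HO-LVA; V1b, 1-3 nM [3H]AVP. Competitor 1 pM-1 µM; nonspecific with 1 µM unlabeled ligand; 1 h, 30 °C. Ki by nonlinear least-squares, ≥3 experiments in triplicate.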

Structure (SMILES)	Ki (Oxytocin receptor) [nM]	Ki (Vasopressin V1a receptor) [nM]	Ki (Vasopressin V2 receptor) [nM]	Ki (Vasopressin V1b receptor) [nM]
CC[C@H](C)[C@@H]1NC(=O)[C@@H](Cc2ccc(O)cc2)NC(=O)CC2(CCCCC2)SSC[C@@H](C(=O)N2CCC[C@H]2C(=O)N[C@@H](CCCNC(=O)c2ccc3c(c2)C2(OC3=O)c3ccc(O)cc3Oc3cc(O)ccc32)C(=O)O)NC(=O)[C@H](CC(N)=O)NC(=O)[C@H]([C@@H](C)O)NC1=O	126	656	> 10000	> 1000
CC[C@H](C)[C@@H]1NC(=O)[C@H](Cc2ccc(O)cc2)NC(=O)[C@@H](O)CSSC[C@@H](C(=O)N2CCC[C@H]2C(=O)N[C@@H](CCCNC(=O)c2ccc3c(c2)C2(OC3=O)c3ccc(O)cc3Oc3cc(O)ccc32)C(=O)NCC(N)=O)NC(=O)[C@H](CC(N)=O)NC(=O)[C@H](CCC(N)=O)NC1=O (YIQNCP[Orn](6FAM)G-NH2; linker N-5 via X1)	0.18	12.2		126
CC[C@H](C)[C@@H]1NC(=O)[C@H](Cc2ccc(O)cc2)NC(=O)CCSSC[C@@H](C(=O)N2CCC[C@H]2C(=O)N[C@@H](CCCCNC(=O)c2ccc3c(c2)C2(OC3=O)c3ccc(O)cc3Oc3cc(O)ccc32)C(=O)NCC(N)=O)NC(=O)[C@H](CC(N)=O)NC(=O)[C@H](CCC(N)=O)NC1=O ([Mpa]YIQNCPK(6FAM)G-NH2; disulfide 1-6)	0.29	57	> 10000	124
CC[C@H](C)[C@@H]1NC(=O)[C@H](Cc2ccc(OC)cc2)NC(=O)CC2(CCCCC2)SSC[C@@H](C(=O)N2CCC[C@H]2C(=O)N[C@@H](CCCN)C(=O)N[C@@H](Cc2ccc(O)cc2)C(N)=O)NC(=O)[C@H](CC(N)=O)NC(=O)[C@H]([C@@H](C)O)NC1=O (Y(Me)ITNCP[Orn]Y-NH2; linker N-5 via X4)	0.21	3.9	930	> 10000
CC[C@H](C)[C@@H]1NC(=O)[C@H](Cc2ccc(O)cc2)NC(=O)CCSSC[C@@H](C(=O)N2CCC[C@H]2C(=O)N[C@@H](CCCNC(=O)c2ccc3c(c2)C2(OC3=O)c3ccc(O)cc3Oc3cc(O)ccc32)C(=O)NCC(N)=O)NC(=O)[C@H](CC(N)=O)NC(=O)[C@H](CCC(N)=O)NC1=O ([Mpa]YIQNCP[Orn](6FAM)G-NH2; disulfide 1-6)	0.25	107	> 10000	393
CC[C@H](C)[C@@H]1NC(=O)[C@H](Cc2ccc(O)cc2)NC(=O)[C@@H](O)CSSC[C@@H](C(=O)N2CCC[C@H]2C(=O)N[C@@H](CCCCNC(=O)c2ccc3c(c2)C2(OC3=O)c3ccc(O)cc3Oc3cc(O)ccc32)C(=O)NCC(N)=O)NC(=O)[C@H](CC(N)=O)NC(=O)[C@H](CCC(N)=O)NC1=O (YIQNCPK(6FAM)G-NH2; linker N-5 via X1)	0.34	13.7		66
